≈ marks a conversion by molar mass, not a printed value. Calls of active or inactive are those of the source. The calls are words filed in the database; no cut-off is given here.
How the values were obtained:
NCI-H460 = assay: Cytotoxicity against human NCI-H460 cells after 48 hrs by sulforhodamine B assay; format: functional; details: NCI-H460, 48 h
Method in brief: (§1)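 Cells were grown in RPMI-1640 with 5% fetal bovine serum in 96-well plates for 24 h, then exposed to serial dilutions in DMSO vehicle for 48 h. Plates were fixed with trichloroacetic acid, stained with sulforhodamine B and read for optical density. GI50 is the concentration giving a 50% reduction in net protein increase.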

Escherichia coli = assay: Antibacterial activity against Escherichia coli ATCC 25922 at 64 ug/mL by broth microdilution assay; format: functional, organism-based
Enterococcus faecalis = assay: Antibacterial activity against Enterococcus faecalis ATCC 29212 at 64 ug/mL by broth microdilution assay; format: functional, organism-based
Staphylococcus aureus = assay: Antibacterial activity against Staphylococcus aureus ATCC 29213 at 64 ug/mL by broth microdilution assay; format: functional, organism-based
Candida albicans = assay: Antifungal activity against Candida albicans ATCC 90028 at 64 ug/mL by broth microdilution assay; format: functional, organism-based
KM-20L2 = assay: Cytotoxicity against human KM20L2 cells after 48 hrs by sulforhodamine B assay; format: functional; details: KM-20L2, 48 h; method in brief: as §1
Streptococcus pyogenes [1] = assay: Antibacterial activity against Streptococcus pyogenes clinical isolate by broth microdilution assay; format: functional
Micrococcus luteus = assay: Antibacterial activity against Micrococcus luteus Presque Isle 456 at 64 ug/mL by broth microdilution assay; format: functional, organism-based
Streptococcus pyogenes [2] = assay: Antibacterial activity against Streptococcus pyogenes clinical isolate by broth microdilution assay in presence of 25% heat inactivated human serum; format: functional
P388 = assay: Cytotoxicity against mouse P388 cells after 48 hrs by coulter counter method; format: functional; details: P388, 48 h, read-out: ED50 (the source's name)
Method in brief: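 Murine lymphocytic leukemia P388 cells were preincubated for 24 h in Fisher medium with 10% horse serum, then incubated 48 h with serial dilutions in DMSO vehicle. Cells were counted on a Coulter particle counter, and ED50 was taken as the concentration giving 50% growth inhibition.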

Cryptococcus neoformans = assay: Antifungal activity against Cryptococcus neoformans ATCC 90112 at 64 ug/mL by broth microdilution assay; format: functional, organism-based
SF-268 = assay: Cytotoxicity against human SF268 cells after 48 hrs by sulforhodamine B assay; format: functional; details: SF-268, 48 h; method in brief: as §1
Neisseria gonorrhoeae = assay: Antibacterial activity against Neisseria gonorrhoeae ATCC 49226 at 64 ug/mL by broth microdilution assay; format: functional, organism-based
[3] = tested on: Stenotrophomonas maltophilia; assay: Antibacterial activity against Stenotrophomonas maltophilia ATCC 13637 at 64 ug/mL by broth microdilution assay; format: functional, organism-based
Enterobacter cloacae = assay: Antibacterial activity against Enterobacter cloacae ATCC 13047 at 64 ug/mL by broth microdilution assay; format: functional, organism-based
Streptococcus pneumoniae [4] = assay: Antibacterial activity against penicillin-resistant Streptococcus pneumoniae clinical isolate by broth microdilution assay; format: functional
Streptococcus pneumoniae [5] = assay: Antibacterial activity against Streptococcus pneumoniae by broth microdilution assay in presence of 25% heat inactivated human serum; format: functional
BXPC-3 = assay: Cytotoxicity against human BxPC3 cells after 48 hrs by sulforhodamine B assay; format: functional; details: BXPC-3, 48 h; method in brief: as §1
Streptococcus pneumoniae [6] = assay: Antibacterial activity against multidrug-resistant Streptococcus pneumoniae ATCC 700673 by broth microdilution assay; format: functional
DU-145 = assay: Cytotoxicity against human DU145 cells after 48 hrs by sulforhodamine B assay; format: functional; details: DU-145, 48 h; method in brief: as §1
Streptococcus pneumoniae [7] = assay: Antibacterial activity against Streptococcus pneumoniae ATCC 6303 by broth microdilution assay; format: functional
MCF7 = assay: Cytotoxicity against human MCF7 cells after 48 hrs by sulforhodamine B assay; format: functional; details: MCF7, 48 h; method in brief: as §1

| SMILES | GI50 (NCI-H460) | Activity (Escherichia coli) | Activity (Enterococcus faecalis) | Activity (Staphylococcus aureus) | Activity (Candida albicans) | GI50 (KM-20L2) | MBC (Streptococcus pyogenes [1]) | MIC (Streptococcus pyogenes [1]) | Activity (Micrococcus luteus) | MIC (Streptococcus pyogenes [2]) | EC50 (P388) | Activity (Cryptococcus neoformans) | GI50 (SF-268) | Activity (Neisseria gonorrhoeae) | Activity [3] | Activity (Enterobacter cloacae) | MBC (Streptococcus pneumoniae [4]) | GI50 (BXPC-3) | GI50 (DU-145) | GI50 (MCF7) | further results |
| --- | --- | --- | --- | --- | --- | --- | --- | --- | --- | --- | --- | --- | --- | --- | --- | --- | --- | --- | --- | --- | --- |
| CC[C@H](C)[C@H]1OC(=O)[C@H](C(C)C)NC(=O)[C@H](C)OC(=O)[C@@H](C(C)C)NC(=O)[C@@H]([C@@H](C)CC)OC(=O)[C@H](C(C)C)NC(=O)[C@H](C)OC(=O)[C@@H](C(C)C)NC(=O)[C@@H](CC(C)C)OC(=O)[C@H](C(C)C)NC(=O)[C@H](C)OC(=O)[C@@H](C(C)C)NC1=O | 0.00045 µg/mL (≈ 0.39 nM) | inactive | inactive | inactive | inactive | 0.00026 µg/mL (≈ 0.225 nM) | > 16 µg/mL | 2 µg/mL (≈ 1730 nM) | inactive | > 64 µg/mL | 0.013 µg/mL (≈ 11.3 nM) | inactive | 0.0018 µg/mL (≈ 1.56 nM) | inactive | inactive | inactive | 1 µg/mL (≈ 867 nM) | 0.00034 µg/mL (≈ 0.295 nM) | 0.00086 µg/mL (≈ 0.746 nM) | 0.00031 µg/mL (≈ 0.269 nM) | MIC (Streptococcus pneumoniae [4]): 1 µg/mL (≈ 867 nM); MIC (Streptococcus pneumoniae [5]): > 64 µg/mL; MBC (Streptococcus pneumoniae [6]): < 0.5 µg/mL; MIC (Streptococcus pneumoniae [6]): < 0.5 µg/mL; MBC (Streptococcus pneumoniae [7]): 2 µg/mL (≈ 1730 nM); MIC (Streptococcus pneumoniae [7]): 1 µg/mL (≈ 867 nM) |
| CC[C@H](C)[C@H]1OC(=O)[C@H](C(C)C)NC(=O)[C@H](C)OC(=O)[C@@H](C(C)C)NC(=O)[C@@H]([C@@H](C)CC)OC(=O)[C@H](C(C)C)NC(=O)[C@H](C)OC(=O)[C@@H](C(C)C)NC(=O)[C@@H]([C@@H](C)CC)OC(=O)[C@H](C(C)C)NC(=O)[C@H](C)OC(=O)[C@@H](C(C)C)NC1=O [BACILLISTATIN 1] | 0.0023 µg/mL (≈ 1.99 nM) | inactive | inactive | inactive | inactive | 0.00087 µg/mL (≈ 0.754 nM) | > 32 µg/mL | 2 µg/mL (≈ 1730 nM) | inactive | > 64 µg/mL | 0.023 µg/mL (≈ 19.9 nM) | inactive | 0.00045 µg/mL (≈ 0.39 nM) | inactive | inactive | inactive | 2 µg/mL (≈ 1730 nM) | 0.00095 µg/mL (≈ 0.824 nM) | 0.0015 µg/mL (≈ 1.3 nM) | 0.00061 µg/mL (≈ 0.529 nM) | MIC (Streptococcus pneumoniae [4]): 1 µg/mL (≈ 867 nM); MIC (Streptococcus pneumoniae [5]): > 64 µg/mL; MBC (Streptococcus pneumoniae [6]): 1 µg/mL (≈ 867 nM); MIC (Streptococcus pneumoniae [6]): < 0.5 µg/mL; MBC (Streptococcus pneumoniae [7]): 4 µg/mL (≈ 3470 nM); MIC (Streptococcus pneumoniae [7]): 2 µg/mL (≈ 1730 nM) |
| CC(C)[C@@H]1NC(=O)[C@H](C)OC(=O)[C@@H](C(C)C)NC(=O)[C@@H](C(C)C)OC(=O)[C@H](C(C)C)NC(=O)[C@H](C)OC(=O)[C@@H](C(C)C)NC(=O)[C@@H](C(C)C)OC(=O)[C@H](C(C)C)NC(=O)[C@H](C)OC(=O)[C@@H](C(C)C)NC(=O)[C@@H](C(C)C)OC1=O [VALINOMYCIN] | 0.0025 µg/mL (≈ 2.25 nM) |  |  |  |  | 0.0008 µg/mL (≈ 0.72 nM) |  |  |  |  | 0.12 µg/mL (≈ 108 nM) |  | 0.0027 µg/mL (≈ 2.43 nM) |  |  |  |  | 0.0019 µg/mL (≈ 1.71 nM) | 0.0035 µg/mL (≈ 3.15 nM) | 0.001 µg/mL (≈ 0.9 nM) |  |
